Results reported in ChEMBL document CHEMBL3228026, “Inhibition of gastric acid secretion by 1,8-naphthyridin-2(1H)-ones” (J Med Chem, 1979).
Calls of active or inactive are those of the source.

Columns and labels:
[1] = biological target: Histamine H2 receptor (Rattus norvegicus) (UniProt P25102); assay: Antagonist activity at histamine H2 receptor in Charles River rat assessed as inhibition of histamine-mediated electrically stimulated uterine contraction at 20 ug/mL relative to histamine-treated placebo
Sequence of Histamine H2 receptor (Rattus norvegicus) (P25102 whole entry): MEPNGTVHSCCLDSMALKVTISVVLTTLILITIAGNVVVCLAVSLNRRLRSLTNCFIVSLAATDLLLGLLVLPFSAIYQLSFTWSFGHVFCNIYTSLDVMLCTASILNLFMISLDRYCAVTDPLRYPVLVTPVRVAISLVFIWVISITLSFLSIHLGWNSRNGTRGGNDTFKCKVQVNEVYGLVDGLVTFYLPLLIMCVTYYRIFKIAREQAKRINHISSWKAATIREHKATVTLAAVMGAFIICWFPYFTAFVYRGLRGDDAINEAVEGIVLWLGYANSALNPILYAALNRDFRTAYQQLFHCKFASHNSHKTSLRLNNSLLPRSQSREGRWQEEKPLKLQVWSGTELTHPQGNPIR
Summary of the method: (§1)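 Uteri taken from female rats (150–200 g) primed with diethylstilbesterol (0.16 mg/rat) 16–20 h before sacrifice. Single horns were held in McEwen's solution at 34 °C under 95% O2–5% CO2. They were stimulated electrically every 50 s for 10 s with maximal current and 60 Hz trains of 1-ms pulses, and the block of the histamine response was scored. Footnote cutoff: under 30% reduction with test compound at 20 µg/mL.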

[2] = tested on: Canis familiaris; assay: Antisecretory activity in Beagle dog assessed as inhibition of gastrin tetrapeptide-stimulated gastric acid secretion at 20 mg/kg, po administered 1 hr prior to gastrin tetrapeptide challenge measured every 30 mins for 90 mins relative to placebo control; format: functional; conditions: Canis lupus familiaris, Stomach
Summary of the method: (§2)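 Conscious female beagles (7–10 kg) with a chronic gastric fistula received compound through the gastric cannula, called oral. Gastric output was collected over three 30-min periods (90 min) after the stimulant. Titratable acid in an aliquot was titrated to pH 7 with 0.01 N NaOH using a glass-calomel electrode. The value is the maximal % drop in acid concentration against a placebo trial in the same dog, with SE where more than two animals.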

[3] = tested on: Canis familiaris; assay: Antisecretory activity in Beagle dog assessed as inhibition of histamine-stimulated gastric acid secretion at 40 mg/kg, po administered 1 hr prior to histamine challenge measured every 30 mins for 90 mins relative to placebo control; format: functional, organism-based; design: dose 40 mg/kg; conditions: Canis lupus familiaris, Stomach; summary of the method: as §2
[4] = biological target: Histamine H2 receptor (Rattus norvegicus, UniProt P25102); assay: Antagonist activity at histamine H2 receptor in Charles River rat assessed as inhibition of histamine-mediated electrically stimulated uterine contraction; summary of the method: as §1
Sequence of Histamine H2 receptor (P25102 whole entry): as above

[5] = biological target: Histamine H2 receptor (Cavia porcellus) (UniProt P47747); assay: Antagonist activity at histamine H2 receptor in Hartley guinea pig atrium assessed as ratio of histamine concentration required in control to that required in presence of compound to increase atrium rate by 50 beats/min at 10 ug/mL; conditions: Cardiac atrium
Sequence of Histamine H2 receptor (Cavia porcellus) (P47747 whole entry): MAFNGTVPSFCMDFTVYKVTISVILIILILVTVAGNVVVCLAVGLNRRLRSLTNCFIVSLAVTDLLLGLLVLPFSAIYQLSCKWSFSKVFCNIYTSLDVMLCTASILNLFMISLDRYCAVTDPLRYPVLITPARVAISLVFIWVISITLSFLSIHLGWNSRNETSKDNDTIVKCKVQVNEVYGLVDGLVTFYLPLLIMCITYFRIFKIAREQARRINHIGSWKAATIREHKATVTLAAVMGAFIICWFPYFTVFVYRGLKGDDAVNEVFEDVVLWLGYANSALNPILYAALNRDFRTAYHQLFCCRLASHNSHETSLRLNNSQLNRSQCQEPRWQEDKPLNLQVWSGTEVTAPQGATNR
Summary of the method: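 Spontaneously beating Hartley guinea pig atria were dissected free of other myocardium and held in McEwen's solution on a transducer. Rate was counted from the tracing. Histamine was given at increasing concentrations (0.05–3.2 µg/mL) with placebo or with inhibitor at 10 µg/mL. The value is the ratio of histamine concentration needed to raise rate by 50 beats/min in the placebo trial to that needed with compound.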

[6] = tested on: Canis familiaris; assay: Antisecretory activity in Beagle dog assessed as inhibition of histamine-stimulated gastric acid secretion at 20 mg/kg, po administered 1 hr prior to histamine challenge measured every 30 mins for 90 mins relative to placebo control; format: functional; conditions: Canis lupus familiaris, Stomach; summary of the method: as §2
[7] = tested on: Canis familiaris; assay: Antisecretory activity in Beagle dog assessed as inhibition of gastrin tetrapeptide-stimulated gastric acid secretion at 40 mg/kg, po administered 1 hr prior to gastrin tetrapeptide challenge measured every 30 mins for 90 mins relative to placebo control; format: functional, organism-based; design: dose 40 mg/kg; conditions: Canis lupus familiaris, Stomach; summary of the method: as §2

Row | SMILES | inhibition [1] [%] | inhibition in vivo at 20 mg/kg [2] [%] | inhibition [3] | EC50 [4] [µM] | Ratio [5] | inhibition in vivo at 20 mg/kg [6] [%] | inhibition [7]
1 | Cc1cc(C)c2ccc(=O)n(CCN(C3CCCCC3)C3CCCCC3)c2n1 | < 30 | < 25 | inactive | – | – | – | –
2 | CNCCn1c(=O)ccc2c(C)cc(C)nc21 | – | < 25 | inactive | 91.2 | – | – | –
3 | Cc1cc(C)c2ccc(=O)n(CC(C)(C)N(C)C)c2n1 | – | 38 | inactive | 38 | – | – | –
4 | CN(C)CCn1c(=O)ccc2cccnc21 | < 30 | 59 | inactive | – | 0.54 | – | –
5 | Cc1cc(Cl)nc2c1ccc(=O)n2CCN(C)C | – | < 25 | inactive | 34.7 | – | – | –
6 | Cc1cc(C)c2ccc(=O)n(CCCCN(C)C)c2n1 | < 30 | < 25 | inactive | – | – | – | –
7 | Cc1cc(C)c2ccc(=O)n(CCCN(C)C)c2n1 | < 30 | 31 | inactive | – | – | – | –
8 | CCc1cc(CC)c2ccc(=O)n(CCN(C)C)c2n1 | – | < 25 | inactive | 19 | – | – | –
9 | Cc1cnc2c(ccc(=O)n2CCN(C)C)c1 | < 30 | 58 | inactive | – | – | – | –
10 | CCc1ccc2ccc(=O)n(CCN(C)C)c2n1 | – | < 25 | inactive | 3.22 | – | – | –
11 | CCN(CC)CCn1c(=O)ccc2c(C)cc(C)nc21 | – | < 25 | inactive | 4.1 | – | – | –
12 | Cc1cc(C)c2c(n1)N(CCN(C)C)C(=O)CC2 | – | < 25 | inactive | 19.4 | 0.013 | – | –
13 | Cc1cc(C)c2ccc(=O)n(CCN3C(C)(C)CCCC3(C)C)c2n1 | < 30 | < 25 | inactive | – | – | – | –
14 | Cc1cc(C)c2ccc(=O)n(CC[N+](C)(C)C)c2n1 | < 30 | < 25 | inactive | – | – | – | –
15 | CC(C)Cc1ccc2ccc(=O)n(CCN(C)C)c2n1 | – | < 25 | inactive | 0.585 | 0.21 | – | –
16 | CC(C)N(CCn1c(=O)ccc2cccnc21)C(C)C | – | 51 | inactive | 76.5 | – | – | –
17 | Cc1cc(C)c2ccc(=O)n(CCN(C(C)C)C(C)C)c2n1 | – | 57 | inactive | 4.78 | 0.011 | – | –
18 | CNC(=S)NCCSCc1[nH]cnc1C [METIAMIDE] | – | 76 | – | – | 0.003 | 46 | –

Row | SMILES | inhibition [1] [%] | inhibition in vivo at 20 mg/kg [2] [%] | inhibition [3] | EC50 [4] [µM] | Ratio [5] | inhibition in vivo at 20 mg/kg [6] [%] | inhibition [7]
19 | CCCCN(CCCC)CCn1c(=O)ccc2c(C)cc(C)nc21 | – | 33 | inactive | 5.46 | – | – | –
20 | CC(C)c1ccc2ccc(=O)n(CCN(C)C)c2n1 | – | < 25 | inactive | 2.31 | – | – | –
21 | Cc1cc(C)c2ccc(=O)n(CCN3CCCCC3)c2n1 | – | 40 | inactive | 10.7 | – | – | –
22 | Cc1nc2c(ccc(=O)n2CCN(C)C)c(C)c1C | – | 61 | inactive | 48.2 | – | – | –
23 | Cc1cc(C(F)(F)F)c2ccc(=O)n(CCN(C)C)c2n1 | < 30 | 52 | inactive | – | – | – | –
24 | Cc1cc(C)c2ccc(=O)n(CCN(C)C)c2n1 | – | 40 | inactive | 16 | 0.18 | – | –
25 | COc1cc(C)c2ccc(=O)n(CCN(C)C)c2n1 | – | 27 | inactive | 26.8 | – | – | –
26 | Cc1cc(C)c2ccc(=O)n(CCN)c2n1 | – | < 25 | inactive | 156 | – | – | –
27 | C/N=C(\S)NCCSCc1[nH]cnc1C [METIAMIDE] | – | – | – | 1.15 | – | – | –
28 | Cc1ccnc2c1ccc(=O)n2CCN(C)C | < 30 | 58 | inactive | – | – | – | –
29 | Cc1cc(C(F)(F)F)nc2c1ccc(=O)n2CCN(C)C | – | 34 | inactive | 5.35 | – | – | –
30 | Cc1cc(C)c2ccc(=S)n(CCN(C)C)c2n1 | – | 41 | inactive | 14 | – | – | –
31 | Cc1ccc2ccc(=O)n(CCN(C)C)c2n1 | – | < 25 | inactive | 9.43 | – | – | –
32 | Cc1cc(C)c2c(n1)N(CCN(C)C)CCC2 | – | – | inactive | 4.33 | – | – | inactive
33 | CCn1c(=O)ccc2c(C)cc(C)nc21 | < 30 | < 25 | inactive | – | – | – | –
34 | CN(C)CCn1c(=O)ccc2ccccc21 | < 30 | < 25 | inactive | – | – | – | –
35 | CN(C)CCn1c(=O)ccc2c(C(F)(F)F)cc(C(F)(F)F)nc21 | < 30 | 32 | inactive | – | – | – | –
